Legend:
PC-12 [1] = test: Cytotoxicity against rat PC12 cells assessed as effect on cell viability at 1 mM after 48 hrs by tetrazolium/formazan assay; settings: pc-12, 48 h, 1000 µM
PC-12 [2] = test: Cytotoxicity against rat PC12 cells assessed as effect on cell viability at 0.5 mM after 48 hrs by tetrazolium/formazan assay; settings: pc-12, 48 h, 500 µM
PC-12 [3] = test: Induction of apoptosis in rat PC12 cells assessed as length of migrated cell nucleus at 1 mM after 3 hrs by comet assay; assay type: toxicity, cell-based; settings: pc-12, 3 h, 1000 µM
In short: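 PC12 cells (5×10^5/well in PBS(-)) exposed to 1.0 mM final compound for 3 h at 37 °C. Cells embedded in low-melt agarose, lysed 1 h at 4 °C, then alkaline unwinding 30 min. Electrophoresed at 15 V for 30 min and stained with SYBR Green. 200 cells scored per sample under fluorescence at ×200. Whole comet length measured with an ocular micrometer.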

PC-12 [4] = test: Cytotoxicity against rat PC12 cells assessed as effect on cell viability at 0.01 mM after 48 hrs by tetrazolium/formazan assay; assay type: cell-based; settings: pc-12, 48 h, 10 µM
In short: (§1)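 PC12 cells in log growth, seeded at 3×10^5 cells/mL in serum-containing DMEM. After 24 h, medium replaced with the derivative diluted in serum-free DMEM. After 48 h exposure, CCK-8 (WST tetrazolium) added for 4 h at 37 °C. A490 read and viability expressed as % of untreated control. Means ± S.E., n = 3-6. Dunnett test after ANOVA.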

PC-12 [5] = test: Cytotoxicity against rat PC12 cells assessed as effect on cell viability at 0.05 to 1 mM after 48 hrs by tetrazolium/formazan assay; assay type: cell-based; settings: pc-12, 48 h, 1000 µM; in short: as §1
[6] = biological target: T1, Amine oxidase [flavin-containing] A (Homo sapiens, UniProt P21397); test: Inhibition of MAOA at 100 nM after 60 mins using tyramine as substrate relative to control; design: scale not given: the % may be the effect or the level left; settings: 1 h
T1 sequence (P21397 whole entry): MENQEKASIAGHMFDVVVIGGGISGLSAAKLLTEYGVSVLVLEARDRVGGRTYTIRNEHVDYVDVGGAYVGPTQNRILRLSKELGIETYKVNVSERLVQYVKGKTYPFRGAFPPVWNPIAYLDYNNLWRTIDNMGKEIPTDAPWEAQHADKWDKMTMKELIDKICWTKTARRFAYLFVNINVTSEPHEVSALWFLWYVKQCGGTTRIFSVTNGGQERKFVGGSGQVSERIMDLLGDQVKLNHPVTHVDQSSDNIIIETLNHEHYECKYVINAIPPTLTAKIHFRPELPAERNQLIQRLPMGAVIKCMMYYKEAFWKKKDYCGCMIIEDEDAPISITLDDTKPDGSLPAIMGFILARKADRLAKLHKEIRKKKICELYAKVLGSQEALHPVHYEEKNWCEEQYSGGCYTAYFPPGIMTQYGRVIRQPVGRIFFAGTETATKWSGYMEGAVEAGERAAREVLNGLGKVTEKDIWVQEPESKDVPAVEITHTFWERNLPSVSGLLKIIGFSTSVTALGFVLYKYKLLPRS
In short: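 MAO-A enzyme (10 µg/mL) incubated with 0.5 mM tyramine and 100 nM compound for 60 min at 37 °C. H2O2 formed was detected with a peroxidase-coupled fluorogenic kit (ex 530/em 590 nm). Activity expressed as % of vehicle control. Means ± S.E., n = 8.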

[7] = biological target: T2, Amine oxidase [flavin-containing] B (Homo sapiens, UniProt P27338); test: Inhibition of MAOB at 100 nM after 60 mins using benylamine as substrate relative to control; design: scale not given: the % may be the effect or the level left; settings: 1 h
T2 sequence (P27338 whole entry): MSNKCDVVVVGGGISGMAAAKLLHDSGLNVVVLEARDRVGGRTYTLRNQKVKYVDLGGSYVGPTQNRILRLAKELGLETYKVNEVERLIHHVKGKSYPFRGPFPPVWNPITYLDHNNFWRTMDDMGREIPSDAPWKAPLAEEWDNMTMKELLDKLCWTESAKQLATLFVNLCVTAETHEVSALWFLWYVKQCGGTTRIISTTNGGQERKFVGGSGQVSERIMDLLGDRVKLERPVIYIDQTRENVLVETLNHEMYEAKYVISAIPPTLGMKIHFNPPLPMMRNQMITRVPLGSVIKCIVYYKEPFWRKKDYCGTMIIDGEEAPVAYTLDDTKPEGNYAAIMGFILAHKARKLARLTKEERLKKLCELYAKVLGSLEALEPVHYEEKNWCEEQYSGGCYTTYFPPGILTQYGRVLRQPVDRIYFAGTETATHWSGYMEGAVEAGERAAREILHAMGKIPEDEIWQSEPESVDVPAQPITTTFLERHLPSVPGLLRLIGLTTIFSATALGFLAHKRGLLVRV

[8] = biological target: T2, Amine oxidase [flavin-containing] B; test: Inhibition of MAOB at 100 nM after 60 mins using tyramine as substrate relative to control; design: scale not given: the % may be the effect or the level left; settings: 1 h

CCCCCC1NCCc2ccccc21 (stereo unspecified)
Activity (PC-12 [1]): Toxic | Activity (PC-12 [2]): Toxic

CCCC1NCCc2ccccc21 (stereo unspecified)
Activity (PC-12 [1]): Toxic | Activity (PC-12 [2]): Toxic

c1ccc2c(c1)CCNC2C1CCCCC1 (stereo unspecified)
Activity (PC-12 [3]): 120 um | Activity (PC-12 [2]): Toxic | Activity (PC-12 [4]): Non-toxic | Activity (PC-12 [5]): Toxic

C#CCN(C)[C@H](C)Cc1ccccc1 [SELEGILINE]
Activity at 0.1 µM [6]: 94.2%

CCC1NCCc2ccccc21 (stereo unspecified)
Activity (PC-12 [1]): Toxic | Activity (PC-12 [2]): Toxic

c1ccc2c(c1)CCNC2C1CC1 (stereo unspecified)
Activity (PC-12 [2]): Toxic | Activity (PC-12 [4]): Non-toxic

C#CCN1CCc2ccccc2C1C1CC1 (stereo unspecified)
Activity at 0.1 µM [6]: 96.2% | Activity at 0.1 µM [7]: 97.5% | Activity at 0.1 µM [8]: 98.4%

c1ccc2c(c1)CCNC2C1CCC1 (stereo unspecified)
Activity (PC-12 [2]): Toxic | Activity (PC-12 [4]): Non-toxic

CCCCC1NCCc2ccccc21 (stereo unspecified)
Activity (PC-12 [1]): Toxic | Activity (PC-12 [2]): Toxic

c1ccc2c(c1)CCNC2C1CCCC1 (stereo unspecified)
Activity (PC-12 [2]): Toxic | Activity (PC-12 [4]): Non-toxic

C#CCN1CCc2ccccc2C1C (stereo unspecified)
Activity at 0.1 µM [6]: 97.5% | Activity at 0.1 µM [7]: 99.4% | Activity at 0.1 µM [8]: 101%

C[n+]1ccc(-c2ccccc2)cc1.[Cl-]
Activity (PC-12 [3]): 60 um

CCCCCCC1NCCc2ccccc21 (stereo unspecified)
Activity (PC-12 [3]): 150 um | Activity (PC-12 [1]): Toxic | Activity (PC-12 [2]): Toxic | Activity (PC-12 [4]): Non-toxic | Activity (PC-12 [5]): Toxic

From ChEMBL document CHEMBL1154063, “Facile synthesis and in vitro properties of 1-alkyl- and 1-alkyl-N-propargyl-1,2,3,4-tetrahydroisoquinoline derivatives on PC12 cells” (Eur J Med Chem, 2009)
